Data taken from ChEMBL document CHEMBL1133760, “4-(3-Chloro-4-methoxybenzyl)aminophthalazines: synthesis and inhibitory activity toward phosphodiesterase 5” (J Med Chem, 2000).
Where a name gives a salt, the structure may show the parent alone. Values belong to the compound of their own block, whether it stands above or below them.

Tests used:
Sus scrofa = species on record: Sus scrofa; experiment: Vasorelaxant effect was evaluated on isolated porcine coronary arteries precontracted with PGF-2 alpha; assay type: functional
Outline: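 Endothelium-intact porcine coronary artery strips were held in Krebs-Henseleit (37 °C, pH 7.4, 95% O2-5% CO2) at 1 g resting tension. Endothelium was verified by 10^-8 M bradykinin relaxation after 50 mM KCl contraction. Strips were contracted with 10^-5 M PGF2α, then given cumulative compound additions. Relaxation was expressed as % of the PGF2α contraction. EC50 came from log concentration curves, as the mean of two experiments.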

[1] = Pharmacokinetic parameter, Bioavailability (F) after 0.3 mg/kg po administration in rats; assay type: ADME, organism-based; settings: rat, in vivo, read-out: BA
Outline: (§1)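 Rats received a 0.3 mg/kg dose intravenously or orally, with n = 4 per route. Plasma pharmacokinetic parameters were then derived.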

PDE II [2] = biological target: T1, PDE II (Sus scrofa, UniProt F1SUV3); experiment: Inhibition of phosphodiesterase 2 (PDE2) from porcine platelets, range 0.841-1.15; settings: in the assay text read “porcine adrenal” for “porcine platelets”
Outline: (§2)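 Two-step radioisotopic PDE activity assay (modified) with 1 µM [3H]cGMP as substrate. Enzymes were isolated from porcine tissues, and PDE5 was purified by DEAE-Toyopearl 650S chromatography. Inhibitors were diluted from DMSO into assay buffer over 10^-10 to 10^-6 M, with 1% (v/v) DMSO final. IC50 came from log concentration-inhibition curves (at least four points), as the mean of three experiments.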

Phosphodiesterase 4A [3] = biological target: T2, Phosphodiesterase 4A (Sus scrofa, UniProt O77823); experiment: Inhibition of phosphodiesterase 4 (PDE4) from porcine liver, range 1.01-1.36; outline: as §2
T2 sequence (O77823 whole entry): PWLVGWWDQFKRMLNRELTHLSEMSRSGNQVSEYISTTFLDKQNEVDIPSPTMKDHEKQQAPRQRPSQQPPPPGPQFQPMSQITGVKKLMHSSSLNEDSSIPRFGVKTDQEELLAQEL

Phosphodiesterase 3A [4] = biological target: T3, Phosphodiesterase 3A (Sus scrofa, UniProt Q9XSW7); experiment: Inhibition of phosphodiesterase 3 (PDE3) from porcine platelets, range 11.4-26.9; outline: as §2
T3 sequence (Q9XSW7 whole entry): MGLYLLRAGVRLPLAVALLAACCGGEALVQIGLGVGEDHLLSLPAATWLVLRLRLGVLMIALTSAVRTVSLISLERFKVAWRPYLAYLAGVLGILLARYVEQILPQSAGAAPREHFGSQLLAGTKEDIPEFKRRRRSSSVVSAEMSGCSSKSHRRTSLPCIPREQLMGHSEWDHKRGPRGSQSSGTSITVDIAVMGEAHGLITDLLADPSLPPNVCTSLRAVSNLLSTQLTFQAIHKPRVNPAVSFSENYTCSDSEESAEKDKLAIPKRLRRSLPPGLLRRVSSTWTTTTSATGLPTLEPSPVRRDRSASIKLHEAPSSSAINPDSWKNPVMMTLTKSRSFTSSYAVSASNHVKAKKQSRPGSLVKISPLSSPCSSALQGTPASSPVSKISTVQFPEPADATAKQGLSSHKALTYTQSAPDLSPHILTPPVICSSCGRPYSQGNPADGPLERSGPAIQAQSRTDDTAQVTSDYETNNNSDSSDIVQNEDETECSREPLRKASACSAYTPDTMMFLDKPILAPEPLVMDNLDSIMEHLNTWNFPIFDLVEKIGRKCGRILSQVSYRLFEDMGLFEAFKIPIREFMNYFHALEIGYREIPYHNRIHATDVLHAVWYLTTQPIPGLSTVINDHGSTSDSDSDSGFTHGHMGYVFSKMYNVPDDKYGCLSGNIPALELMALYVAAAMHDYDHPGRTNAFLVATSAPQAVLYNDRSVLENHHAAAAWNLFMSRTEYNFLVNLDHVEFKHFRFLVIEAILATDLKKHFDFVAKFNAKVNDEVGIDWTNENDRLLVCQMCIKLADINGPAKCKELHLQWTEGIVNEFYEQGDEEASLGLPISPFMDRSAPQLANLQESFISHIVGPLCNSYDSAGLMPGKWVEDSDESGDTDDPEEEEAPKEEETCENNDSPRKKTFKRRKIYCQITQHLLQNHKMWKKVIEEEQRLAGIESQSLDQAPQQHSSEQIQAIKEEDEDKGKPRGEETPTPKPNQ

[5] = Pharmacokinetic parameter, tmax after 0.3 mg/kg po administration in rats; assay type: ADME, organism-based; design: dose 0.3 mg/kg, route oral; settings: rat, in vivo; outline: as §1
[6] = Pharmacokinetic parameter, t1/2 after 0.3 mg/kg iv administration in rats; assay type: ADME, organism-based; design: dose 0.3 mg/kg, route intravenous; settings: rat, in vivo; outline: as §1
[7] = Pharmacokinetic parameter, Cmax (plasma conc.) after 0.3 mg/kg po administration in rats; assay type: ADME, organism-based; design: dose 0.3 mg/kg, route oral; settings: rat; outline: as §1
[8] = Pharmacokinetic parameter, AUC (area under curve) after 0.3 mg/kg po administration in rats; assay type: ADME, organism-based; design: dose 0.3 mg/kg, route oral; settings: rat, in vivo; outline: as §1
[9] = Inhibition of phosphodiesterase 1 (PDE1) from porcine adrenal tissue, range 20.0-34.4; design: species or system Sus scrofa; settings: in the assay text read “porcine aorta” for “porcine adrenal tissue”; outline: as §2
[10] = Pharmacokinetic parameter, AUC (area under curve) after 0.3 mg/kg iv administration in rats; assay type: ADME, organism-based; design: dose 0.3 mg/kg, route intravenous; settings: rat, in vivo; outline: as §1
[11] = Inhibition of phosphodiesterase 1 (PDE1) from porcine adrenal tissue, range 51.1-108; design: species or system Sus scrofa; settings: in the assay text read “porcine aorta” for “porcine adrenal tissue”; outline: as §2
Phosphodiesterase 3A [12] = biological target: T3, Phosphodiesterase 3A; experiment: Inhibition of phosphodiesterase 3 (PDE3) from porcine platelets, range 31.8-60.7
[13] = Inhibition of phosphodiesterase 1 (PDE1) from porcine adrenal tissue; assay type: tissue-based, Sus scrofa; settings: in the assay text read “porcine aorta” for “porcine adrenal tissue”; outline: as §2
Phosphodiesterase 4A [14] = biological target: T2, Phosphodiesterase 4A; experiment: Inhibition of phosphodiesterase 4 (PDE4) from porcine liver, range 10.4-16.3
Outline: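 PDE4 isolated from porcine liver; activity measured by a modified two-step radioisotopic assay. Compounds dissolved in DMSO and diluted in assay buffer to 10^-10 to 10^-6 M, with 1% (v/v) final DMSO. IC50 taken from logarithmic concentration-inhibition curves of at least four points, as the mean of three experiments.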

Phosphodiesterase 3A [15] = biological target: T3, Phosphodiesterase 3A; experiment: Inhibition of phosphodiesterase 3 (PDE3) from porcine platelets; outline: as §2
Phosphodiesterase 4A [16] = biological target: T2, Phosphodiesterase 4A; experiment: Inhibition of phosphodiesterase 4 (PDE4) from porcine liver; outline: as §2
PDE II [17] = biological target: T1, PDE II; experiment: Inhibition of phosphodiesterase 2 (PDE2) from porcine adrenal
[18] = Inhibition of phosphodiesterase 1 (PDE1) from porcine adrenal tissue, range 26.5-36.7; design: species or system Sus scrofa; settings: in the assay text read “porcine aorta” for “porcine adrenal tissue”; outline: as §2

SMILES: COc1ccc(CNc2nnc(N3CCC(O)CC3)c3ccc(Cl)cc23)cc1Cl
EC50 (Sus scrofa): 780 nM

SMILES: COc1ccc(CNc2nnc(N3CCN(CCO)CC3)c3ccc(C#N)cc23)cc1Cl
EC50 (Sus scrofa): 100 nM

SMILES: COc1ccc(CNc2nnc(N3CCC(O)CC3)c3ccc([N+](=O)[O-])cc23)cc1Cl
EC50 (Sus scrofa): 30 nM

SMILES: COc1ccc(CNc2nnc(N3CC[S+]([O-])CC3)c3ccc(C#N)cc23)cc1Cl
EC50 (Sus scrofa): 50 nM

SMILES: COc1ccc(CNc2nnc(N3CCC(O)CC3)c3ccc(C(F)(F)F)cc23)cc1Cl
EC50 (Sus scrofa): 120 nM

SMILES: COc1ccc(CNc2nnc(N3CC=CCC3)c3ccc(C#N)cc23)cc1Cl
EC50 (Sus scrofa): 130 nM

SMILES: COc1ccc(CNc2nnc(N3CCN(C)CC3)c3ccc(C#N)cc23)cc1Cl
EC50 (Sus scrofa): 320 nM

SMILES: OCCN(CCO)c1nc(N2CCCCC2)c2nc(N(CCO)CCO)nc(N3CCCCC3)c2n1 [DIPYRIDAMOLE]
IC50 [11]: 74500 nM | IC50 (Phosphodiesterase 3A [12]): 44000 nM

SMILES: Cc1[nH]c(=O)c(C#N)cc1-c1ccncc1 [MILRINONE]
IC50 [13]: > 100000 nM | IC50 (Phosphodiesterase 4A [14]): 13000 nM

SMILES: COc1ccc(C2CNC(=O)C2)cc1OC1CCCC1 (stereo not drawn) [ROLIPRAM]
IC50 (Phosphodiesterase 3A [15]): > 100000 nM | IC50 (Phosphodiesterase 4A [16]): 3630 nM | IC50 [13]: > 100000 nM | IC50 (PDE II [17]): > 100000 nM

SMILES: CCCc1nn(C)c2c(=O)[nH]c(-c3cc(S(=O)(=O)N4CCN(C)CC4)ccc3OCC)nc12 [SILDENAFIL CITRATE]
EC50 (Sus scrofa): 38 nM

SMILES: CCCOc1ccccc1-c1nc2[nH]nnc2c(=O)[nH]1 [ZAPRINAST]
IC50 (Phosphodiesterase 3A [15]): > 100000 nM | IC50 [18]: 31200 nM | IC50 (Phosphodiesterase 4A [16]): > 100000 nM

The remaining lines, values ahead:

EC50 (Sus scrofa): 130 nM
SMILES: COc1ccc(CNc2nnc(N3CCC(C)(O)CC3)c3ccc(C#N)cc23)cc1Cl

EC50 (Sus scrofa): 100 nM
SMILES: COc1ccc(CNc2nnc(N3CCC(OC)CC3)c3ccc(C#N)cc23)cc1Cl

bioavailability [1]: 19.5% | IC50 (PDE II [2]): 984 nM | IC50 (Phosphodiesterase 4A [3]): 1170 nM | IC50 (Phosphodiesterase 3A [4]): 17500 nM | Tmax [5]: 0.25 h | half-life [6]: 2.2 h | Cmax [7]: 25.5 ng/mL | AUC [8]: 32.4 ng·h/mL | EC50 (Sus scrofa): 13 nM | IC50 [9]: 26200 nM | AUC [10]: 166 ng·h/mL
SMILES: COc1ccc(CNc2nnc(N3CCC(O)CC3)c3ccc(C#N)cc23)cc1Cl.Cl

EC50 (Sus scrofa): 30 nM
SMILES: COc1ccc(CNc2nnc(N3CCC(CCO)CC3)c3ccc(C#N)cc23)cc1Cl

EC50 (Sus scrofa): 13 nM
SMILES: COc1ccc(CNc2nnc(N3CCC(=O)CC3)c3ccc(C#N)cc23)cc1Cl

EC50 (Sus scrofa): 19 nM
SMILES: COc1ccc(CNc2nnc(N3CCC(CO)CC3)c3ccc(C#N)cc23)cc1Cl

EC50 (Sus scrofa): 39 nM
SMILES: COc1ccc(CNc2nnc(N3CCCCC3)c3ccc(C#N)cc23)cc1Cl

EC50 (Sus scrofa): 870 nM
SMILES: COc1ccc(CNc2nnc(N3CCNCC3)c3ccc(C#N)cc23)cc1Cl

EC50 (Sus scrofa): 170 nM
SMILES: COc1ccc(CNc2nnc(N3CCC(C(=O)O)CC3)c3ccc(C#N)cc23)cc1Cl
